Assay outcomes as filed in PubChem.
Most compounds without a hit are left out; they make up all but 2.3% or so of the library.
OXTR potentiate: human OXTR potentiation; CHO-OTR cells, Fluo-8 calcium fluorescence, potentiator mode; 0% = oxytocin EC15, 100% = EC100; actives 0.061% (n = 320,000); activation, % at 3 µM; P30559;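 active = activation above that plate's cutoff, the mean activation of tested compounds plus 3 SD, cut at about 6.6% in these data, passing the limit was not always enough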;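 also: 100% uses oxytocin at 75 nM as the full agonist control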
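Material: human OTR in CHO cells. Compound: 3.0 µM, one dose. Timing: compound 6 min at room temperature before oxytocin, 100 s read. Evaluation: % activation of max/min ratio relative to oxytocin controls. Replication: single well per compound, singlicate. Signal: Fluo-8 calcium dye fluorescence.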
V1R ag counter: counter-screen for oxytocin receptor agonists: human V1a receptor agonists. P37288. CHO-V1R cells, Fluo-8 calcium fluorescence, agonist mode; 0% DMSO, 100% 3 nM vasopressin. activation, % at 3 µM. actives 0.25% (n = 320,000). AID 2797;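 active = activation above the mean activation of all tested compounds plus 3 SD, per screening run, cut at about 20% in these data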;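 also: signal is peak over basal fluorescence ratio across a 100 second FLIPR read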
TAAR1 antag: human TAAR1 antagonism; Q96RJ0; CHO RD-HGA16 TAAR1, Fluo-8 calcium fluorescence, antagonist; inhibition, % at 3 µM; actives 1.5% (n = 360,000);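 active = inhibition above a per-plate cutoff, the mean inhibition of test compounds on that plate plus 3 SD, cut at about 49% in these data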;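 also: 0% = DMSO plus EC80 beta-PEA response and 100% = DMSO alone without agonist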
Target sequence (Q96RJ0 whole entry, looked up): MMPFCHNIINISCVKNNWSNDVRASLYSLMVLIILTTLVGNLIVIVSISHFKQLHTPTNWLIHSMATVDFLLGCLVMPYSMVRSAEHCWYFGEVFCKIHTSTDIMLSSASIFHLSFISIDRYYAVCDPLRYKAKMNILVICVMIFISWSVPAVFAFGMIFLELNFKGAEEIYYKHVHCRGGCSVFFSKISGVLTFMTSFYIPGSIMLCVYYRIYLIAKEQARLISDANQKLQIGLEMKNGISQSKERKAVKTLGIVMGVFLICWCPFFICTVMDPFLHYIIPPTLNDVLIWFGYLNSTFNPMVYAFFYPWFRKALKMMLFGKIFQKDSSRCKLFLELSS
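Test system: hTAAR1-expressing CHO RD-HGA16 cells, Gα16-coupled; Probe or stimulus: EC80 β-phenethylamine stimulus; Compound dosing: single nominal final test compound concentration of 3 µM; Timing: 140 s kinetic read after compound, 140 s after agonist; Signal: Fluo-8 calcium-sensitive fluorescence; Measure: % inhibition of agonist calcium response; Controls: DMSO and EC80 PEA controls.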
TAAR1 ag: human TAAR1 agonism; activation, % at 3 µM; CHO RD-HGA16 TAAR1, Fluo-8 calcium fluorescence; vehicle wells 0%, saturating PEA agonist 100%; Q96RJ0; actives 0.99% (n = 360,000); AID 624467;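 active = activation above the mean activation of all test compounds in the run plus 3 SD, cut at about 38% in these data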
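Test system: RD-HGA16 (CHO) cells co-expressing Gα16 and hTAAR1 | Doses: Single dose, 3 µM | Schedule: 17-24 h seeding, 75 min 37 °C dye, 30 min RT | Evaluation: % activation from peak over basal fluorescence ratio, DMSO-to-PEA scaled | Technique: Kinetic Fluo-8 calcium fluorescence | Benchmarks: Low control DMSO, high control PEA (EC100)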
OXTR ag: agonists of human oxytocin receptor | P30559 | CHO-OTR cells, Fluo-8 calcium fluorescence; normalized: DMSO 0%, oxytocin 100% | activation, % at 3 µM | actives 0.32% (n = 320,000);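 active = activation above the mean of all tested compounds plus 3 SD, cutoff set per screening run, cut at about 20% in these data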;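 also: peak over basal fluorescence ratio from a 100 s FLIPR kinetic read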
TAAR1 ag confirm: confirmation of human TAAR1 agonists. actives 82% (n = 2,400). AID 651783. CHO RD-HGA16 TAAR1, Fluo-8 calcium fluorescence; scaled: DMSO 0%, maximal phenethylamine 100%. activation, % at 3 µM. shares compounds with TAAR1 ag;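 active = activation above a cutoff set at the run's mean compound activation plus 3 SD, cut at about 39% in these data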
Ga16 ag counter: nonselective agonist in parental cells, TAAR1 agonist counter-screen; activation, % at 3 µM; AID 651787; CHO-Ga16 parental, Fluo-8 calcium fluorescence; normalized to maximal ATP response, DMSO zero; shares compounds with TAAR1 ag; actives 50% (n = 2,400);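 active = activation above the run cutoff, the mean activation over all tested wells plus 3 SD, cut at about 12% in these data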;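 also: 0% = DMSO wells and 100% = maximal ATP response on the peak over basal ratio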
TAAR1 desens: counter-screen for human TAAR1 agonists: agonists that desensitize TAAR1; AID 651951; inhibition, % at 3 µM; actives 46% (n = 2,400); CHO RD-HGA16 hTAAR1, Fluo-8 calcium, beta-PEA response inhibition; shares compounds with TAAR1 ag;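 active = inhibition above the run cutoff, the mean inhibition of all test compounds plus 3 SD, cut at about 49% in these data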;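 also: beta-PEA stimulus applied at its EC80; loss of beta-PEA calcium signal after compound pretreatment read as receptor desensitization; 0% = DMSO with beta-PEA at EC80 and 100% = DMSO alone without agonist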
Ga16 antag count: counter-screen for TAAR1 agonists: nonselective Ga16 antagonists | AID 651952 | CHO-Ga16 ATP-induced calcium, Fluo-8 fluorescence | inhibition, % at 3 µM | shares compounds with TAAR1 ag | actives 39% (n = 2,400);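 active = inhibition above the plate's mean compound inhibition plus 3 SD, computed per plate, cut at about 22% in these data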;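 also: 0% = EC80 ATP with DMSO and 100% = DMSO wells without ATP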
An asterisk follows results filed as active; . = not tested or not shown; ! = not active in a repeat.

SMILES	OXTR potentiate	V1R ag counter	TAAR1 antag	TAAR1 ag	OXTR ag	TAAR1 ag confirm	Ga16 ag counter	TAAR1 desens	Ga16 antag count
Cn1c(=O)c(N)c2c3c(c(Br)ccc31)C(=O)c1ccccc1-2	-19	28*	36	84*	25*	7	21*	33	35*
CC(=O)c1ccc(NC(=O)CC(NCCC2=CCCCC2)C(=O)O)cc1 (stereo not given)	-14	1	-8	45*	0	74*	0	15	-1
CCOC(=O)c1c(C)[nH]c(C(=O)CN2C(=O)NC(CC)(c3ccccc3)C2=O)c1C (stereo not given)	-15	9	20	53*	14	34	12*	20	10
CC/C(=C(\c1ccccc1)c1ccc(OCCN(C)C)cc1)c1ccccc1	-8	2	-7	39*!	1	46*	42*	27	38*
COC(=O)c1ccccc1NC(=S)NC(=O)COc1ccccc1	-2	2	-1	21	1	.	.	.	.
Cc1ccc(NC(=O)COC(=O)CCn2c(C)csc2=O)cc1S(=O)(=O)N1CCOCC1	-2	0	-12	3	0	.	.	.	.
Cc1ccc(C)c(NC(=O)Cn2c(=O)n(-c3ccc(CC(=O)NCC4CCCO4)cc3)c(=O)c3ccccc32)c1 (stereo not given)	1	1	-14	3	0	.	.	.	.
Cc1ccc(S(=O)(=O)N[C@H](C(=O)NC2CCC(C)CC2)C(C)C)cc1 (stereo not given in full)	1	0	-1	2	-2	.	.	.	.
CCC(OC(=O)c1ccco1)C(=O)NCc1ccco1 (stereo not given)	-1	1	-7	6	0	.	.	.	.
O=C1NC(NS(=O)(=O)c2ccccc2)(C(F)(F)F)C(=O)N1c1ccc(F)cc1 (stereo not given)	-2	0	-8	1	0	.	.	.	.
CC(=O)Nc1cccc(C(=O)N/N=C/c2ccc(F)cc2)c1	0	1	4	1	1	.	.	.	.
Cn1c(=O)c(NCCc2ccccc2)c2c3c(cccc31)C(=O)c1ccccc1-2	-17	279*	104*	407*	213*	346*	305*	103*	95*
Fc1ccc(-c2nc3ccccn3c2NCc2ccc3c(c2)OCO3)cc1	-3	0	17	8	-2	.	.	.	.
COc1ccccc1CNc1ncnc2nc[nH]c12	-6	2	1	1	1	.	.	.	.
COc1ccc(Cc2nnc(SCC(=O)NC3CCCCC3)n2C)cc1	-6	0	-1	-2	0	.	.	.	.
O=C(CN1CCc2ccccc2C1)c1cccs1	-10	0	25	75*	0	86*	3	46	-1
Cc1nnc(SCCCOc2ccccc2)nc1C	-2	1	8	1	0	.	.	.	.
O=C1CN2C(=Nc3ccc(Br)cc3C2c2ccccc2)CCN1 (stereo not given)	-12	0	30	0	1	.	.	.	.
Cc1ccc(C)c(S(=O)(=O)/N=C(/Nc2ccccc2)c2ccccc2)c1	5	-1	-6	-1	-2	.	.	.	.
CN1C2CCC1CC(NC(=O)c1cccc(C(F)(F)F)c1)C2 (stereo not given)	-2	0	4	2	1	.	.	.	.
CCOC(=O)c1ccc(NC(=S)N2CCSC2c2ccc(Br)cc2)cc1 (stereo not given)	-14	37*	103*	138*	48*	130*	93*	102*	85*
O=C1c2cccc(OCC(=O)N3CCCc4ccccc43)c2CCN1Cc1ccccc1	-1	3	4	9	2	.	.	.	.
CCCCn1nnc(NC(=O)c2ccco2)n1	-5	1	-9	4	1	.	.	.	.
CN1CCN(C2=Cc3cc(Cl)ccc3Sc3cc(F)ccc32)CC1	-4	8	39	67*	10	89*	46*	70*	45*
CCc1ncn(CCc2ccccc2OC)c1C(C)C	.	.	29	53*	.	63*	1	34	7
CC1NC(C)c2c(ccc3ccccc23)O1 (stereo not given)	.	.	.	.	.	.	1	.	6
CCOc1ccc2[nH]c(=O)c(CN(CCN3CCOCC3)Cc3nnnn3C(C)(C)CC)cc2c1	-5	0	-5	-1	-1	.	.	.	.
O=C(NNC(=S)NC(=O)c1ccccc1)c1cccnc1	-2	0	-17	2	-1	.	.	.	.
CCc1nc2c(c(=O)c3ccccc3n2C)c(=O)n1C1CCCCCC1	-18	88*	-3	66*	47*	74*	55*	30	13
Cc1ccc(Nc2cc(C)nc(NCc3ccccc3)n2)cc1	-15	13	2	56*	9	88*	42*	45	27*
